Measured values: the EternaBench riboswitch data

System: MS2 coat protein
Experiment: apparent Kd, MS2 coat protein; higher = weaker binding; RNA-MaP array; tryptophan 2.4 mM where present
In short: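 Stalled E. coli RNA polymerase produced the designs on Illumina sequencing-chip clusters. SNAP-549-labelled MS2 coat protein was added from 0.7 or 1.5 nM, doubling to 3 µM, without and then with constant ligand, in 100 mM Tris-HCl pH 7.5, 80 mM KCl, 4 mM MgCl2, BSA, DTT, yeast tRNA and Tween-20. The apparent Kd is the median of filtered per-cluster fits of green signal normalised to red-channel RNA signal and control-cluster median Fmax.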

[1] = designed as: ON switch for tryptophan, no ligand
[2] = ligand present: tryptophan, designed as: ON switch for tryptophan
[3] = designed as: OFF switch for tryptophan, no ligand
[4] = ligand present: tryptophan, designed as: OFF switch for tryptophan

Sequence	apparent Kd [1] [µM]	apparent Kd [2] [µM]	apparent Kd [3] [µM]	apparent Kd [4] [µM]
CGAGUAAGUUCAAUCGAAUAACGGUUUUCGCGAGGACCGGUACGGCCGCCACUCGUGUGAUAUCACACAUGAGGAUCACCCAUGU	0.0776	0.0474	–	–
GAGUAGAGGACGGCCGCCACUAAACAUGAGGAUCACCCAUGUCGUGAUCCGUUACCUAGAGUAGAUAGGACCGGGUCAUAUAGUC	–	–	0.0264	0.0213
AGCGCGGUGAUGGUAGCCGGACGCUAGGUACGAGGACCGGUACGGCCGCCACUCGGAGUCCUACGACAUGAGGAUCACCCAUGUA	0.0993	0.0468	–	–
AGAUUCGACACGGCCGCCACUCGUGACGGAUUUCCGAGUGUCGAACAUGAGGAUCACCCAUGUCCGAGGACCGGGUGUUGAGUCU	–	–	0.0341	0.522
AAGACAUGAGGAUCACCCAUGUCGUGUGAACGAGGACCGGUACGGCCGCCACUCGUUUGAAAAUAAACGAAUGCGGCCUGGGAAA	–	–	0.011	0.0142
CUACAUUUGUAGAAACCGGUCAACAAUAAUCGAGGACCGGUACGGCCGCCACUCGAUGUAAAAUAAACAUGAGGAUCACCCAUGU	0.0181	0.0193	–	–
AAUCAUGGAAACAUGACAUGAGGAUUACUCCGAGGACCGGUACGGCCGCCACUCGCGAGGAGGCGGACAUGAGGAUCACCCAUGU	0.185	0.0402	–	–
AUACAUGAGGAUCACCCAUGUGAUGGCCGGCGAGGACCGGUACGGCCGCCACUCGUGAUCCGUCCUGAAAGCAAAGCUCCCAGCA	0.0552	0.122	–	–
AAUGUGAAGGCGGCCGCCACUGAUAAUAGACAUGAGGAUCACCCAUGUAUAAAUCCUCAAUAAGACAGGACCGGGCCAUCUACGU	–	–	0.105	0.123
UUAUAUACUACGGCCGCCACUGAACAUGAGGAUCACCCAUGUAAUGUUCAGACGUCUUUAGACGACAGGACCGGGUAGAAUUAAA	0.119	0.109	–	–
AGCAACAAGUCGGCCGCCACUCAAUAAACAUGAGGAUCACCCAUGUAAAUAACAUGAUAAUAAUAGAGGACCGGGACAGUUGCAU	0.0144	0.013	–	–
AGAUUCGACACGGCCGCCACUUUCAGUGGCUGGUGUCAUGGUGCACAUGAGGAUCACCCAUGUGGAAGGACCGGGUGUUGAGUCU	–	–	0.0122	0.0584
GGCACAUAGUCGGCCGCCACUACUAACACCUCAGACAACAUGAGGAUCACCCAUGUUCCAGAGUGUAGGACCGGGACUAUGUGCC	0.0116	0.0105	–	–
GCAUCCUAGUCGGCCGCCACUGACAUGAGGAUCACCCAUGUACAUGAGGAUCACCCAUGUUGUAACAGGACCGGGACUAGGAUGC	0.0997	0.0495	–	–
GAGCGCGUGGACUGGCGUGCUCCGCUCCGUCGAGGACCGGUACGGCCGCCACUCGACAUGAGGAUCACCCAUGUGUGCGCUCGCG	–	–	0.0515	0.0963
CCAUAAGUACCGGUCCUCAGAUCCUCAUGACGAGGACCGGUACGGCCGCCACUCGAAACAUGAGGAUCACCCAUGUAAUAAUAUU	–	–	0.0279	0.021
AUUCAUGGAAACAUGACAUACAUAACCGGUCGAGGACCGGUACGGCCGCCACUCGUUUGGAGGCACAUGAGGAUCACCCAUGUUA	0.0237	0.0245	–	–
ACGCCCGCCUCACAUGAGGAUCACCCAUGUCGAGGACCGGUACGGCCGCCACUCGUCGUCGGUAAUACGGGCGUUGAAUAAUAUA	–	–	0.0115	0.0497
UACUUGCUGACGGCCGCCACUAGAACAUGAGGAUCACCCAUGUACCUGGUCCUUCAUGGGUGGACUAGGACCGGGUCAGCAAGAU	–	–	0.339	0.549
GCAUCCUAGUCGGCCGCCACUGCAACAUGAGGAUCACCCAUGUCUGCAUCUUCAUGAUGCAGUAGCAGGACCGGGACUAGGAUGC	0.185	0.0202	–	–
CGUAUUGGAAACAGUACGAGUGAUCCGGUCCGAGGACCGGUACGGCCGCCACUCGAAAUAAAUAAACAUGAGGAUCACCCAUGUA	–	–	0.0186	0.0284
GUCGGUACGUCGGCAAAGCCGAUGUGCCAGCGAGGACCGGUACGGCCGCCACUCGUACAUGAGGAUCACCCAUGUCCGGUCCGGC	0.0692	0.0707	–	–
UCGGGCAUAGCGGCCGCCACUGUUUGGCGUGCGGAUGACGGAACAUGAGGAUCACCCAUGUUGUUUAGGACCGGGCUUGCGUCGU	–	–	0.0132	0.0152
GCAUCCUAGUCGGCCGCCACUGCAACAUGAGGAUCACCCAUGUCAGGCCUCAUGUGUCCUGGUAGCAGGACCGGGACUAGGAUGC	0.0368	0.0292	–	–

Sequence	apparent Kd [1] [µM]	apparent Kd [2] [µM]	apparent Kd [3] [µM]	apparent Kd [4] [µM]
GGUUACUCUACGGCCGCCACUGUAAAGUAAAUAUUAAUGUACAUGACAUGAGGAUCACCCAUGUACAGGACCGGGUAGUGUAACC	0.0428	0.0185	–	–
UGCAUUAUACAUGGAUCACCCAUGUAGACACGAGGACCGGUACGGCCGCCACUCGGAAGAGGAAACAUGAGGAUCACCCAUGUGA	0.0785	0.0782	–	–
AUAAUUGGGUUAAUUAGUUUUAGGUCCAGUCGAGGACCGGUACGGCCGCCACUCGUUCCGAGAUACAUGAGGAUCACCCAUGUUA	–	–	0.0329	0.0341
UAACAUGAGGAUCACCCAUGUUUGAAGGAACGAGGACCGGUACGGCCGCCACUCGACGAGUGGAUGAGAAGUGGGAUAGUGUGCU	0.0132	0.0138	–	–
GACGCAUGAGUUGUAAAAGCUCAUGGGUCGCGAGGACCGGUACGGCCGCCACUCGGCUGUACAUGAGGAUCACCCAUGUCAGGGU	0.275	0.58	–	–
GGCCCGGACUUGGAAUGGGUGUUUCCCUCACGAGGACCGGUACGGCCGCCACUCGAAGACAUGAGGAUCACCCAUGUAGUCGACA	–	–	0.0449	0.0125
AAUAAACAUGAGGAUCACCCAUGUAGGGUGCGAGGACCGGUACGGCCGCCACUCGGGUGAAAACAUGAGGAUCACCCAUGUAAAA	–	–	0.201	0.363
UAGUCCGCGACGGCCGCCACUCGCUGAUGCACAUGUGUCCGGGACAUGAGGAUCACCCAUGUUUCGAGGACCGGGUCGAUCCUAA	0.0782	0.057	–	–
AGAUUCGACACGGCCGCCACUUGGAGUGGCUGCUAGCAUGUUACACAUGAGGAUCACCCAUGUCUAAGGACCGGGUGUUGAGUCU	–	–	0.0411	0.216
UUAUAUACUACGGCCGCCACUGAACAUGAGGAUCACCCAUGUAAUGUUCAGAUUUUUUUUUUUUACAGGACCGGGUAGAAUUAAA	0.159	0.133	–	–
UACAUGAGGAUCACCCAUGUCCCAUGUGAACGAGGACCGGUACGGCCGCCACUCGACCGAGGCGGCACAUGAGGAUCACCCGCAU	0.736	1.58	–	–
GCUAGGUCAUCGGCCGCCACUAACGAUGGCUCCAACAUGAGGAUCACCCAUGUGCCACAUGCGCAUAGGACCGGGAUGACCUAGC	0.013	0.0105	–	–
UAUGAGCGCACGGCCGCCACUGUCUUCAUCUGUUUGUCUACAUGAGGAUCACCCAUGUUGGUUUACAGGACCGGGUGCAACUAUG	0.0278	0.0224	–	–
UAAUCCGGUCCUCGAUAAUCCUCAUGUAAACGAGGACCGGUACGGCCGCCACUCGAUAACAUGAGGAUCACCCAUGUAAUAAUAA	–	–	0.0895	0.0465
UAAACUACACAUGAGGAUCACCCAUGUGGCCGAGGACCGGUACGGCCGCCACUCGUGUGUUAAUAAAAGAACUGCAAGGUUCUGU	0.35	0.084	–	–
AAUAAUAAGAAUAACGUACCAGGUGAUCAACGAGGACCGGUACGGCCGCCACUCGAAACAUGAGGAUCACCCAUGUAAUAACAAU	–	–	0.0834	0.0583
UAACAUGAGGAUCACCCAUGUAUACUAAGUCGAGGACCGGUACGGCCGCCACUCGAAAUUGAAGAAUUGGCGGUAAAUGUAAGUA	–	–	0.0122	0.0125
GGGACUAGAUCGGCCGCCACUGAUGGGACAUGAGGAUCACCCAUGUACGAAGUGAUCCAAUAAAUCAGGACCGGGAUCACUUGUA	–	–	0.125	0.225
GUUGGAUACUCGGCCGCCACUGAGAGAGUCAUGUGAACAUGAGGAUCACCCAUGUAAUAUAUAUACAGGACCGGGAGUGUUGUAA	–	–	0.0216	0.0168
CCAUCUUCAUCGGCCGCCACUGAACCAAGGAGACAUGAGGAUCACCCAUGUAUGGGAAACCAUCAUAGGACCGGGAUGAAGGUGG	0.0361	0.0309	–	–
GGUUACUCUACGGCCGCCACUGAUUAUUUAUAGUCCUGUACAUAAACAUGAGGAUCACCCAUGUACAGGACCGGGUAGUGUAACC	0.0349	0.0356	–	–
GGGUCAGGCGCGGCCGCCACUGCGGUGAUGUGACAUGAGGAUCACCCAUGUUGUCAUGUGGCACAUAGGACCGGGCGCCUGGCCC	–	–	0.0292	0.0316
UUCACAUGGUAUGAAUAUACAUACAAGAAACGAGGACCGGUACGGCCGCCACUCGUGCCGGAAACAUGAGGAUCACCCAUGUGUU	–	–	0.037	0.0454
